The values that follow come from publication PMC9055346 (RSC Advances, 2020).

The target of experiment [1] is AChE from electric eel (EeAChE) (Electrophorus electricus, UniProt O42275). The experiment is described as follows: In vitro AChE inhibition, modified Ellman's method. The format is biochemical. To be noted: for IC50: EeAChE IC50 ± SEM, mean of three independent experiments; for inhibition at 156 µM / inhibition at 312 µM / inhibition at 625 µM / inhibition at 1250 µM / inhibition at 2500 µM / inhibition at 5000 µM / inhibition at 10000 µM: read-out: % of AChE inhibition; for AChE inhibitory activity (in words): up to 10 mM.
Chain of AChE from electric eel (EeAChE) (O42275 24-633): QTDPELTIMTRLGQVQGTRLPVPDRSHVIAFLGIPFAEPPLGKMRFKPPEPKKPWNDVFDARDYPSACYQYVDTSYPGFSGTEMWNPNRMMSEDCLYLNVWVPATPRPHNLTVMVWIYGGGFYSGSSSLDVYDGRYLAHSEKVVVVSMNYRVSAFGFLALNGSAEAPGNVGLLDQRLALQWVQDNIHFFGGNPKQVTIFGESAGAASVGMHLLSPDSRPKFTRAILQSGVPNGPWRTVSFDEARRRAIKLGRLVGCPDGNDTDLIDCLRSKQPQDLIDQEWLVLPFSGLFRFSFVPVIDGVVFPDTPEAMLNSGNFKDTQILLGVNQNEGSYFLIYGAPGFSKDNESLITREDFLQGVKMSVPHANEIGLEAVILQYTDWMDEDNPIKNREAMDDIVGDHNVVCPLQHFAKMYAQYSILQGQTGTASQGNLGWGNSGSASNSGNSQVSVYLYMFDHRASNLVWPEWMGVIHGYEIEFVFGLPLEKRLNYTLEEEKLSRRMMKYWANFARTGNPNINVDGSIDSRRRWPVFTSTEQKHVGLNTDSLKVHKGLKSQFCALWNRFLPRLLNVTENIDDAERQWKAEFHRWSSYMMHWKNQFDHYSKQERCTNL

Experiment [2] in a line: Antioxidant assay, ORAC-FL method. To be noted: compound and Trolox at 8 μM, 37 °C, three independent experiments. In short, it runs like this:
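ORAC-FL in 75 mM phosphate buffer, 200 μL total: test compound, Trolox (both 8 μM) or buffer blank with 150 nM fluorescein solution, kept dark at 37 °C for 30 min. Then 12 mM AAPH solution is added and fluorescence (ex 485/em 535 nm) read every 1 min for 15 min. Net AUC vs blank is expressed as Trolox equivalents (Trolox = 1). Triplicates; three independent experiments, mean ± SEM.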

Experiment [3] can be described thus: Metal chelation study by UV spectrophotometer. The format is physicochemical. The note with it: UV spectra 200 to 600 nm. In short, it runs like this: (§1)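 UV spectra from 200 to 600 nm at 37 °C. Test compound and metal salt (FeCl3, CuCl2, ZnSO4·H2O or AlCl3·6H2O) are combined at 100 μM each and incubated at 37 °C for 30 min. Compound-alone spectra use water in place of metal. Read-outs are % change in absorbance, (+) for decrease and (−) for increase, plus band shift.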

Experiment [4] is described as follows: Metal chelation study by UV spectrophotometer. Type of experiment: physicochemical. The note with it: UV spectra 200 to 600 nm. In short, it runs like this: as §1
The source holds these as a separate data set.

The structures appear in SMILES notation. Bounds are passed on as bounds.

The IC50 is the concentration needed to halve the response being measured. A lower IC50 goes with higher potency. Usually inhibition stands for the drop in the measured response relative to a control, in per cent.

For the compound `Cc1ncc(COCc2cn(Cc3cccc(C(F)(F)F)c3)nn2)c(CO)c1O` [Compound 5p, 4-(Hydroxymethyl)-2-methyl-5-(((1-(3-(trifluoromethyl)benzyl)-1H-1,2,3-triazol-4-yl)methoxy)methyl)pyridin-3-ol], inhibition in experiment [1] was half-maximal at 3.65 mM (IC50). In addition, the “ORAC index ± SEM” value in experiment [2] is reported as 0.8718 Trolox equivalents.

For the compound `Cc1ccc(Cn2cc(COCc3cnc(C)c(O)c3CO)nn2)cc1` [Compound 5b, 4-(Hydroxymethyl)-2-methyl-5-(((1-(4-methylbenzyl)-1H-1,2,3-triazol-4-yl)methoxy)methyl)pyridin-3-ol], half-maximal inhibition in experiment [1] (IC50) was put at 3.38 mM. The “ORAC index ± SEM” value in experiment [2] stood at 1.8428 Trolox equivalents.

`Cc1ncc(COCc2cn(Cc3cccc(Cl)c3)nn2)c(CO)c1O` [Compound 5k, 5-(((1-(3-Chlorobenzyl)-1H-1,2,3-triazol-4-yl)methoxy)methyl)-4-(hydroxymethyl)-2-methylpyridin-3-ol]: the IC50 in experiment [1] turned out to be 2.71 mM. In experiment [2], the “ORAC index ± SEM” value is reported as 0.8358 Trolox equivalents.

As to `Cc1c(C)c2c(c(C)c1O)CCC(C)(C(=O)O)O2` (centres unmarked) [Trolox, reference compound], the “ORAC index ± SEM” value in experiment [2] was 1 Trolox equivalents.

In experiment [1], `Cc1ncc(COCc2cn(Cc3ccc(Cl)c(Cl)c3)nn2)c(CO)c1O` [Compound 5l, 5-(((1-(3,4-Dichlorobenzyl)-1H-1,2,3-triazol-4-yl)methoxy)methyl)-4-(hydroxymethyl)-2-methylpyridin-3-ol] showed an IC50 of 3.38 mM. Moreover, the “ORAC index ± SEM” value in experiment [2] was 1.9421 Trolox equivalents.

On to `COc1cccc(Cn2cc(COCc3cnc(C)c(O)c3CO)nn2)c1` [Compound 5e, 4-(Hydroxymethyl)-5-(((1-(3-methoxybenzyl)-1H-1,2,3-triazol-4-yl)methoxy)methyl)-2-methylpyridin-3-ol], for which the IC50 in experiment [1] is 4.57 mM. Also, the “ORAC index ± SEM” value in experiment [2] came out at 1.8862 Trolox equivalents.

Take `Cc1ncc(COCc2cn(Cc3cccc(F)c3)nn2)c(CO)c1O` [Compound 5h, 5-(((1-(3-Fluorobenzyl)-1H-1,2,3-triazol-4-yl)methoxy)methyl)-4-(hydroxymethyl)-2-methylpyridin-3-ol]: in experiment [1], the IC50 turned out to be 1.54 mM, the inhibition at 156 µM was found to be 19%, the inhibition at 312 µM is 25.5% and the inhibition at 625 µM is 35.1%. In addition, in experiment [1], the inhibition at 1250 µM is 56.4%, the inhibition at 2500 µM turned out to be 60.5%, the inhibition at 5000 µM amounted to 66.6% and the inhibition at 10000 µM turned out to be 69%. Further, in experiment [2], the “ORAC index ± SEM” value is 2.1015 Trolox equivalents.

Compound `Cc1ncc(COCc2cn(Cc3ccc(Cl)cc3)nn2)c(CO)c1O` [Compound 5j, 5-(((1-(4-Chlorobenzyl)-1H-1,2,3-triazol-4-yl)methoxy)methyl)-4-(hydroxymethyl)-2-methylpyridin-3-ol] had an IC50 in experiment [1] of 2.72 mM. For the same compound, in experiment [2], the “ORAC index ± SEM” value was found to be 1.9697 Trolox equivalents.

`Cc1ncc(COCc2cn(Cc3ccccc3C(F)(F)F)nn2)c(CO)c1O` [Compound 5q, 4-(Hydroxymethyl)-2-methyl-5-(((1-(2-(trifluoromethyl)benzyl)-1H-1,2,3-triazol-4-yl)methoxy)methyl)pyridin-3-ol]: in experiment [1], it took 1.13 mM to reach half-maximal inhibition (IC50), the inhibition at 156 µM came out at 22.5%, the inhibition at 312 µM worked out at 26.9% and the inhibition at 625 µM is 39.1%. In experiment [1], the inhibition at 1250 µM is 53.8%, the inhibition at 2500 µM is 64.1%, the inhibition at 5000 µM was 73.4% and the inhibition at 10000 µM came to 81.9%. Moreover, the “ORAC index ± SEM” value in experiment [2] amounted to 0.7168 Trolox equivalents. For the same compound, the “chelation of Fe^3+ (in words)” value in experiment [3] is recorded as “chelated”. Besides, the “chelation of Al^3+ (in words)” value in experiment [4] is listed as “chelated”.

On to `Cc1ccccc1Cn1cc(COCc2cnc(C)c(O)c2CO)nn1` [Compound 5d, 4-(Hydroxymethyl)-2-methyl-5-(((1-(2-methylbenzyl)-1H-1,2,3-triazol-4-yl)methoxy)methyl)pyridin-3-ol], for which, in experiment [1], the IC50 is 0.907 mM, the inhibition at 156 µM stood at 33.5%, the inhibition at 312 µM was 36.4% and the inhibition at 625 µM amounted to 51.1%. Further, in experiment [1], the inhibition at 1250 µM is 58.6%, the inhibition at 2500 µM was 69.6%, the inhibition at 5000 µM worked out at 81.3% and the inhibition at 10000 µM stood at 86%. Further, in experiment [2], the “ORAC index ± SEM” value stood at 1.9723 Trolox equivalents.

As to `Cc1ncc(CO)c(CO)c1O` [Pyridoxine, reference compound], the “AChE inhibitory activity (in words)” value in experiment [1] is “not an AChE inhibitor”; in experiment [1] (listed as pyridoxine) it was “inactive”. In addition, in experiment [2], the “ORAC index ± SEM” value amounted to 0.5249 Trolox equivalents.

Regarding `Cc1ncc(COCc2cn(Cc3ccc(C(F)(F)F)cc3)nn2)c(CO)c1O` [Compound 5o, 4-(Hydroxymethyl)-2-methyl-5-(((1-(4-(trifluoromethyl)benzyl)-1H-1,2,3-triazol-4-yl)methoxy)methyl)pyridin-3-ol], half-maximal inhibition in experiment [1] (IC50) was put at 6.52 mM. Further, in experiment [2], the “ORAC index ± SEM” value came out at 2.0758 Trolox equivalents.

As to `Cc1ncc(COCc2cn(Cc3ccc(Br)cc3)nn2)c(CO)c1O` [Compound 5m, 5-(((1-(4-Bromobenzyl)-1H-1,2,3-triazol-4-yl)methoxy)methyl)-4-(hydroxymethyl)-2-methylpyridin-3-ol], in experiment [1], the IC50 was 3.14 mM. Also, in experiment [2], the “ORAC index ± SEM” value is 1.215 Trolox equivalents.

Turning to `Cc1ncc(COCc2cn(Cc3ccccc3)nn2)c(CO)c1O` [Compound 5a, 5-(((1-Benzyl-1H-1,2,3-triazol-4-yl)methoxy)methyl)-4-(hydroxymethyl)-2-methylpyridin-3-ol], in experiment [1], the concentration for half-maximal inhibition (IC50) was over 10 mM and the “AChE inhibitory activity (in words)” value was “inactive”. The “ORAC index ± SEM” value in experiment [2] came to 1.0564 Trolox equivalents.

On to `COc1cc(Cn2cc(COCc3cnc(C)c(O)c3CO)nn2)cc(OC)c1` [Compound 5f, 5-(((1-(3,5-Dimethoxybenzyl)-1H-1,2,3-triazol-4-yl)methoxy)methyl)-4-(hydroxymethyl)-2-methylpyridin-3-ol], for which, in experiment [1], the IC50 turned out to be 2.65 mM. In addition, in experiment [2], the “ORAC index ± SEM” value was 2.3425 Trolox equivalents.

As to `Cc1ncc(COCc2cn(Cc3cccc(Br)c3)nn2)c(CO)c1O` [Compound 5n, 5-(((1-(3-Bromobenzyl)-1H-1,2,3-triazol-4-yl)methoxy)methyl)-4-(hydroxymethyl)-2-methylpyridin-3-ol], in experiment [1], the IC50 was determined as 1.08 mM, the inhibition at 156 µM is 14.7%, the inhibition at 312 µM came to 25.8% and the inhibition at 625 µM amounted to 42%. Besides, in experiment [1], the inhibition at 1250 µM is 57.4%, the inhibition at 2500 µM is 70.2%, the inhibition at 5000 µM was found to be 75.9% and the inhibition at 10000 µM came to 86.3%. For the same compound, in experiment [2], the “ORAC index ± SEM” value stood at 2.2079 Trolox equivalents.

For `Cc1ncc(COCc2cn(Cc3ccc(F)cc3)nn2)c(CO)c1O` [Compound 5g, 5-(((1-(4-Fluorobenzyl)-1H-1,2,3-triazol-4-yl)methoxy)methyl)-4-(hydroxymethyl)-2-methylpyridin-3-ol], inhibition in experiment [1] was half-maximal at 6.47 mM (IC50). The “ORAC index ± SEM” value in experiment [2] was 1.4489 Trolox equivalents.
